Assay results reported in ChEMBL document CHEMBL3400032 (Bioorg Med Chem, 2015).
The source made the active and inactive calls. The rule behind the calls is not given here.

Legend:
[1] = Permeability of the compound at pH 5 by PAMPA; assay type: ADME; conditions: read-out: permeability
[2] = Drug metabolism in Sprague-Dawley rat liver S9 fraction assessed as 2-(3-aminopiperidin-1-yl)-3-(2-chlorobenzyl)-5-methyl-4-oxo-4,5-dihydro-3H-imidazo[4,5-c]quinoline-8-carboxylic acid formation at 1 uM after 30 mins by HPLC/MS/MS analysis relative to control; assay type: ADME, subcellular; conditions: s9, 0.5 h
In short: (§1)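 Test compound at 1 µM final, incubated 30 min at 37 °C in serum, or in S9 mix (50 mM potassium phosphate pH 7.4, 3 mM NADPH, 1 mg protein/mL pooled male SD rat or human liver S9). Preincubated 5 min at 37 °C, compound added in acetonitrile–water (1:1), stopped with ice-cold acetonitrile, centrifuged, filtered, parent and carboxylate hydrolysate quantified by HPLC-MS/MS.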

[3] = Drug metabolism in human liver S9 fraction assessed as 2-(3-aminopiperidin-1-yl)-3-(2-chlorobenzyl)-5-methyl-4-oxo-4,5-dihydro-3H-imidazo[4,5-c]quinoline-8-carboxylic acid formation at 1 uM after 30 mins by HPLC/MS/MS analysis relative to control; assay type: ADME, subcellular; conditions: s9, 0.5 h; in short: as §1
[4] = Solubility of the compound at pH 7.4; assay type: physicochemical; conditions: buffer
[5] = Solubility of the compound at pH 2.5; assay type: physicochemical; conditions: buffer
[6] = test system: Rattus norvegicus; test: In vivo inhibition of DPP4 in Sprague-Dawley rat at 3 mg/kg, po after 10 hrs; assay type: functional
In short: (§2)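 Male SD rats, 11 weeks, fasted 24 h before predose sampling and throughout; single oral gavage 3 mg/kg. Blood taken −0.5, 1, 2, 4, 6, 10, 24 h. Plasma DPP-4 activity: Gly-Pro-MCA substrate, HEPES/NaCl/MgCl2 buffer pH 7.8, stopped with 5% acetic acid after 20 min, AMC fluorescence 360/460 nm against AMC standard curve; duplicates, background-subtracted, mU/mL plasma.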

[7] = test system: Rattus norvegicus; test: Reduction of blood glucose level in po dosed Zucker fatty rat model by OGTT analysis; assay type: functional, organism-based
[8] = test system: Serum; test: Drug metabolism in human serum assessed as 2-(3-aminopiperidin-1-yl)-3-(2-chlorobenzyl)-5-methyl-4-oxo-4,5-dihydro-3H-imidazo[4,5-c]quinoline-8-carboxylic acid formation at 1 uM after 30 mins by HPLC/MS/MS analysis relative to control; assay type: ADME, cell-free; conditions: 0.5 h; in short: as §1
[9] = test system: Rattus norvegicus; test: Reduction of blood glucose level in Zucker fatty rat model at 1 mg/kg, po by OGTT analysis; assay type: functional, organism-based; set-up: dose 1 mg/kg
[10] = Drug metabolism in rat serum assessed as compound remaining at 1 uM after 30 mins by HPLC/MS/MS analysis relative to control; assay type: ADME, cell-free; conditions: read-out: Stability; in short: as §1
[11] = test system: Rattus norvegicus; test: In vivo inhibition of DPP4 in Sprague-Dawley rat at 3 mg/kg, po after 1 hr; assay type: functional; in short: as §2
[12] = test system: Rattus norvegicus; test: Oral bioavailability in rat assessed as 2-(3-aminopiperidin-1-yl)-3-(2-chlorobenzyl)-5-methyl-4-oxo-4,5-dihydro-3H-imidazo[4,5-c]quinoline-8-carboxylic acid level at 20 mg/kg; assay type: ADME, organism-based; conditions: in vivo
[13] = Drug metabolism in Sprague-Dawley rat liver S9 fraction assessed as compound remaining at 1 uM after 30 mins by HPLC/MS/MS analysis relative to control; assay type: ADME, subcellular; conditions: read-out: Stability; in short: as §1
[14] = test system: Plasma; test: Plasma concentration in rat at 20 mg/kg, po; assay type: ADME, organism-based; set-up: dose 20 mg/kg, route oral; conditions: in vivo
In short: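 Rats dosed orally with prodrug; plasma levels of prodrug and carboxylate active metabolite measured over time, limit of quantification 1.0 ng/mL.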

[15] = test system: Rattus norvegicus; test: AUC in rat assessed as 2-(3-aminopiperidin-1-yl)-3-(2-chlorobenzyl)-5-methyl-4-oxo-4,5-dihydro-3H-imidazo[4,5-c]quinoline-8-carboxylic acid level at 20 mg/kg, po; assay type: ADME, organism-based, Plasma; set-up: dose 20 mg/kg, route oral; conditions: in vivo
[16] = test system: Rattus norvegicus; test: Cmax in rat assessed as 2-(3-aminopiperidin-1-yl)-3-(2-chlorobenzyl)-5-methyl-4-oxo-4,5-dihydro-3H-imidazo[4,5-c]quinoline-8-carboxylic acid level at 20 mg/kg, po; assay type: ADME, organism-based; set-up: dose 20 mg/kg, route oral; conditions: in vivo
[17] = Drug metabolism in human serum assessed as compound remaining at 1 uM after 30 mins by HPLC/MS/MS analysis relative to control; assay type: ADME, cell-free; conditions: read-out: Stability; in short: as §1
[18] = Drug metabolism in human liver S9 fraction assessed as compound remaining at 1 uM after 30 mins by HPLC/MS/MS analysis relative to control; assay type: ADME, subcellular; conditions: read-out: Stability; in short: as §1
[19] = test system: Rattus norvegicus; test: Tmax in rat assessed as 2-(3-aminopiperidin-1-yl)-3-(2-chlorobenzyl)-5-methyl-4-oxo-4,5-dihydro-3H-imidazo[4,5-c]quinoline-8-carboxylic acid level at 20 mg/kg, po; assay type: ADME, organism-based; set-up: dose 20 mg/kg, route oral; conditions: in vivo
[20] = Solubility of the compound at pH 5.5; assay type: physicochemical; conditions: buffer
[21] = Permeability of the compound at pH 7.4 by PAMPA; assay type: ADME; conditions: read-out: permeability
[22] = test system: Serum; test: Drug metabolism in rat serum assessed as 2-(3-aminopiperidin-1-yl)-3-(2-chlorobenzyl)-5-methyl-4-oxo-4,5-dihydro-3H-imidazo[4,5-c]quinoline-8-carboxylic acid formation at 1 uM after 30 mins by HPLC/MS/MS analysis relative to control; assay type: ADME, cell-free; conditions: 0.5 h; in short: as §1
[23] = test system: Rattus norvegicus; test: AUC in rat assessed as 2-(3-aminopiperidin-1-yl)-3-(2-chloro-5-fluorobenzyl)-5-methyl-4-oxo-4,5-dihydro-3H-imidazo[4,5-c]quinoline-7-carboxylic acid level at 10 mg/kg, po; assay type: ADME, organism-based, Plasma; set-up: dose 10 mg/kg, route oral; conditions: in vivo
[24] = test system: Rattus norvegicus; test: Oral bioavailability in rat assessed as 2-(3-aminopiperidin-1-yl)-3-(2-chloro-5-fluorobenzyl)-5-methyl-4-oxo-4,5-dihydro-3H-imidazo[4,5-c]quinoline-7-carboxylic acid level at 10 mg/kg; assay type: ADME, organism-based; conditions: in vivo

With Cc1oc(=O)oc1COC(=O)c1ccc2c(c1)c1nc(N3CCC[C@@H](N)C3)n(Cc3ccccc3Cl)c1c(=O)n2C.Cl the Papp [1] was 10.3 ×10⁻⁶ cm/s, the Drug metabolism [2] was “metabolite_detected” and the Drug metabolism [3] was “metabolite_detected”. The solubility [4] was < 1 µg/mL, the solubility [5] was 210 µg/mL and the inhibition in vivo at 3 mg/kg [6] was 64%. The Activity [7] was “Dose-dependent effect”, the Drug metabolism [8] was “metabolite_detected” and the Activity [9] was “Active”. For the same molecule, the remaining at 0.5 h, 1 µM [10] was < 0.5%, the inhibition in vivo at 3 mg/kg [11] was 87% and the F [12] was 35%. For the same molecule, the remaining at 0.5 h, 1 µM [13] was < 0.5%, the Cp [14] was < 1 ng/mL and the AUC [15] was 728 ng·h/mL. The Cmax [16] was 94.1 ng/mL, the remaining at 0.5 h, 1 µM [17] was < 0.5% and the remaining at 0.5 h, 1 µM [18] was 7.8%. For the same molecule, the Tmax [19] was 2 h, the solubility [20] was 3 µg/mL and the Papp [21] was 12.1 ×10⁻⁶ cm/s. The Drug metabolism [22] was “metabolite_detected”.
In the case of Cc1oc(=O)oc1COC(=O)c1ccc2c3nc(N4CCC[C@@H](N)C4)n(Cc4cc(F)ccc4Cl)c3c(=O)n(C)c2c1.Cl, the Papp [1] is reported as 15.8 ×10⁻⁶ cm/s, the AUC [23] is reported as 43.9 ng·h/mL and the solubility [4] is reported as < 1 µg/mL. The solubility [5] was 47 µg/mL, the remaining at 0.5 h, 1 µM [10] was < 0.5% and the remaining at 0.5 h, 1 µM [13] was 3.6%. For the same molecule, the remaining at 0.5 h, 1 µM [17] was < 0.5%, the remaining at 0.5 h, 1 µM [18] was 13% and the F [24] was 4.8%. For the same molecule, the solubility [20] was 1 µg/mL and the Papp [21] was 15.9 ×10⁻⁶ cm/s.
